Results as given in ChEMBL document CHEMBL2346664, “Synthesis, characterization and in vitro anticancer evaluation of novel 1,2,4-triazolin-3-one derivatives” (2013).

Key:
Type in all cases: functional
T47D = test: Growth inhibition of human T47D cells assessed as cell growth at 10 '-7 M after 48 hrs by sulforhodamine B assay; details: read-out: Activity
A498 = test: Growth inhibition of human A498 cells assessed as growth inhibition at 10 uM after 48 hrs by sulforhodamine B assay; details: A498, 48 h, read-out: GI
Method in brief: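 Percent growth inhibition from the single 10^-5 M NCI-60 screen, reported as 100 minus growth percent. Growth percent was measured after 48 h drug exposure at 37 °C, 5% CO2, using TCA fixation, SRB staining and absorbance at 515 nm, against untreated controls and time-zero plates.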

SNB-19 = test: Growth inhibition of human SNB19 cells after 48 hrs by sulforhodamine B assay; details: SNB-19, 48 h
HCT-15 = test: Growth inhibition of human HCT15 cells assessed as cell growth at 10 '-8 M after 48 hrs by sulforhodamine B assay; details: HCT-15, 48 h, read-out: Activity
LOX IMVI = test: Growth inhibition of human LOXIMVI cells after 48 hrs by sulforhodamine B assay
Method in brief: (§1)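 NCI 60-cell-line five-dose screen. Cells were plated at 5,000–40,000/well by doubling time and grown 24 h at 37 °C, 5% CO2. Time-zero plates were TCA-fixed. Drug from DMSO stock was tested at 0.01, 0.1, 1, 10 and 100 µM final for 48 h continuous exposure. Read-out was SRB at 515 nm. GI50 is the concentration giving 50% reduction in net protein increase versus untreated control.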

PC-3 [1] = test: Growth inhibition of human PC3 cells assessed as cell growth at 10 '-8 M after 48 hrs by sulforhodamine B assay; details: PC-3, 48 h, read-out: Activity
K562 = test: Growth inhibition of human K562 cells assessed as cell growth at 10 '-6 M after 48 hrs by sulforhodamine B assay; details: K562, 48 h, read-out: Activity
SK-MEL-2 = test: Growth inhibition of human SK-MEL-2 cells assessed as cell growth at 10 '-5 M after 48 hrs by sulforhodamine B assay; details: SK-MEL-2, 48 h, read-out: Activity
SN12C [2] = test: Growth inhibition of human SN12C cells assessed as cell growth at 10 '-7 M after 48 hrs by sulforhodamine B assay; details: read-out: Activity
MDA-MB-468 = test: Growth inhibition of human MDA-MB-468 cells assessed as cell growth at 10 '-8 M after 48 hrs by sulforhodamine B assay; details: MDA-MB-468, 48 h, read-out: Activity
HCT-116 = test: Growth inhibition of human HCT116 cells assessed as cell growth at 10 '-7 M after 48 hrs by sulforhodamine B assay; details: HCT-116, 48 h, read-out: Activity
MCF7 = test: Growth inhibition of human MCF7 cells assessed as cell growth at 10 '-6 M after 48 hrs by sulforhodamine B assay; details: MCF7, 48 h, read-out: Activity
OVCAR-4 = test: Growth inhibition of human OVCAR4 cells assessed as cell growth at 10 '-7 M after 48 hrs by sulforhodamine B assay; details: OVCAR-4, 48 h, read-out: Activity
NCI-H23 = test: Growth inhibition of human NCI-H23 cells assessed as growth inhibition at 10 uM after 48 hrs by sulforhodamine B assay; details: NCI-H23, 48 h, read-out: GI
RPMI-8226 = test: Growth inhibition of human RPMI8226 cells assessed as cell growth at 10 '-5 M after 48 hrs by sulforhodamine B assay; details: RPMI-8226, 48 h, read-out: Activity
MOLT-4 = test: Growth inhibition of human MOLT4 cells assessed as cell growth at 10 '-6 M after 48 hrs by sulforhodamine B assay; details: MOLT-4, 48 h, read-out: Activity
HT-29 = test: Growth inhibition of human HT-29 cells assessed as cell growth at 10 '-4 M after 48 hrs by sulforhodamine B assay; details: HT-29, 48 h, read-out: Activity
SN12C [3] = test: Growth inhibition of human SN12C cells assessed as cell growth at 10 '-6 M after 48 hrs by sulforhodamine B assay; details: read-out: Activity
HOP-62 = test: Growth inhibition of human HOP62 cells assessed as cell growth at 10 '-5 M after 48 hrs by sulforhodamine B assay; details: HOP-62, 48 h, read-out: Activity
U-251 = test: Growth inhibition of human U251 cells assessed as cell growth at 10 '-4 M after 48 hrs by sulforhodamine B assay; details: U-251, 48 h, read-out: Activity
UO-31 = test: Growth inhibition of human UO31 cells after 48 hrs by sulforhodamine B assay; details: UO-31, 48 h
NCI-H522 [4] = test: Growth inhibition of human NCI-H522 cells assessed as cell growth at 10 '-4 M after 48 hrs by sulforhodamine B assay; details: NCI-H522, 48 h, read-out: Activity
SF-295 [5] = test: Growth inhibition of human SF295 cells assessed as cell growth at 10 '-6 M after 48 hrs by sulforhodamine B assay; details: SF-295, 48 h, read-out: Activity
SF-539 = test: Growth inhibition of human SF539 cells after 48 hrs by sulforhodamine B assay; details: SF-539, 48 h
SF-268 = test: Growth inhibition of human SF268 cells assessed as cell growth at 10 '-7 M after 48 hrs by sulforhodamine B assay; details: SF-268, 48 h, read-out: Activity
NCI-H522 [6] = test: Growth inhibition of human NCI-H522 cells after 48 hrs by sulforhodamine B assay; details: NCI-H522, 48 h
Malme-3M = test: Growth inhibition of human MALME-3M cells after 48 hrs by sulforhodamine B assay; method in brief: as §1
SF-295 [7] = test: Growth inhibition of human SF295 cells assessed as cell growth at 10 '-4 M after 48 hrs by sulforhodamine B assay; details: SF-295, 48 h, read-out: Activity
PC-3 [8] = test: Growth inhibition of human PC3 cells assessed as cell growth at 10 '-6 M after 48 hrs by sulforhodamine B assay; details: PC-3, 48 h, read-out: Activity
OVCAR-8 = test: Growth inhibition of human OVCAR8 cells assessed as cell growth at 10 '-8 M after 48 hrs by sulforhodamine B assay; details: OVCAR-8, 48 h, read-out: Activity
[9] = read-out: LD50 (the source's name)

Cc1cc(=O)oc2cc(OCCn3c(C)nn(-c4ccc(Cl)cc4)c3=O)ccc12
growth at 0.1 µM (T47D): 99%
inhibition of growth at 10 µM (A498): 74.3%
GI50 (SNB-19): 5.37 µM
TGI (SNB-19): > 1 µM
CC50 (SNB-19; [9]): > 1 µM
growth at 0.01 µM (HCT-15): 98%
GI50 (LOX IMVI): 4.83 µM
TGI (LOX IMVI): > 1 µM
CC50 (LOX IMVI; [9]): > 1 µM
growth at 0.01 µM (PC-3 [1]): 97%
growth at 1 µM (K562): 53%
growth at 10 µM (SK-MEL-2): 62%
growth at 0.1 µM (SN12C [2]): 90%
growth at 0.01 µM (MDA-MB-468): 94%
growth at 0.1 µM (HCT-116): 98%
growth at 1 µM (MCF7): 77%
growth at 0.1 µM (OVCAR-4): 90%
inhibition of growth at 10 µM (NCI-H23): 54.2%
growth at 10 µM (RPMI-8226): 50%
growth at 1 µM (MOLT-4): 100%
growth at 100 µM (HT-29): 9%
growth at 1 µM (SN12C [3]): 82%
growth at 10 µM (HOP-62): 8%
growth at 100 µM (U-251): -4%
GI50 (UO-31): 1.27 µM
TGI (UO-31): > 1 µM
CC50 (UO-31; [9]): > 1 µM
growth at 100 µM (NCI-H522 [4]): -22%
growth at 1 µM (SF-295 [5]): 74%
GI50 (SF-539): 4.06 µM
TGI (SF-539): 4.74 µM
CC50 (SF-539; [9]): > 1 µM
growth at 0.1 µM (SF-268): 99%
GI50 (NCI-H522 [6]): 3.85 µM
TGI (NCI-H522 [6]): 3.82 µM
CC50 (NCI-H522 [6]; [9]): > 1 µM
GI50 (Malme-3M): 3.85 µM
TGI (Malme-3M): > 1 µM
CC50 (Malme-3M; [9]): > 1 µM
growth at 100 µM (SF-295 [7]): 16%
growth at 1 µM (PC-3 [8]): 74%
growth at 0.01 µM (OVCAR-8): 95%
